Measured values: publication PMC9890357 (Food Science of Animal Resources, 2023)
No end group written: not given here.

How the values were obtained:
ACE = conditions: peptides with C-terminal Tyr residues; ref Chen et al., 2009; Erdmann et al., 2006; Ko et al., 2012; Liu et al., 2021; Yu et al., 2019; cited from earlier work
[1] = synthetic ACE inhibitor drugs; ref Lee and Hur, 2017; cited from earlier work
[2] = target: ACE (angiotensin I-converting enzyme) (Homo sapiens, UniProt P12821); assay: ACE inhibition activity; type: biochemical
Method in brief: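 Commercial ACE kit-WST run according to the manufacturer's protocol. The test compound was a peptide purified from an alcalase hydrolysate of velvet antler (<5 kDa ultrafiltration fraction, then Sephadex G-25, then reverse-phase HPLC) and lyophilized. Results are reported as mean±SD. Groups were compared by one-way ANOVA with Duncan's multiple range test, with significance at p<0.05.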

Chain of ACE (angiotensin I-converting enzyme) (P12821 30-1306, species assumed): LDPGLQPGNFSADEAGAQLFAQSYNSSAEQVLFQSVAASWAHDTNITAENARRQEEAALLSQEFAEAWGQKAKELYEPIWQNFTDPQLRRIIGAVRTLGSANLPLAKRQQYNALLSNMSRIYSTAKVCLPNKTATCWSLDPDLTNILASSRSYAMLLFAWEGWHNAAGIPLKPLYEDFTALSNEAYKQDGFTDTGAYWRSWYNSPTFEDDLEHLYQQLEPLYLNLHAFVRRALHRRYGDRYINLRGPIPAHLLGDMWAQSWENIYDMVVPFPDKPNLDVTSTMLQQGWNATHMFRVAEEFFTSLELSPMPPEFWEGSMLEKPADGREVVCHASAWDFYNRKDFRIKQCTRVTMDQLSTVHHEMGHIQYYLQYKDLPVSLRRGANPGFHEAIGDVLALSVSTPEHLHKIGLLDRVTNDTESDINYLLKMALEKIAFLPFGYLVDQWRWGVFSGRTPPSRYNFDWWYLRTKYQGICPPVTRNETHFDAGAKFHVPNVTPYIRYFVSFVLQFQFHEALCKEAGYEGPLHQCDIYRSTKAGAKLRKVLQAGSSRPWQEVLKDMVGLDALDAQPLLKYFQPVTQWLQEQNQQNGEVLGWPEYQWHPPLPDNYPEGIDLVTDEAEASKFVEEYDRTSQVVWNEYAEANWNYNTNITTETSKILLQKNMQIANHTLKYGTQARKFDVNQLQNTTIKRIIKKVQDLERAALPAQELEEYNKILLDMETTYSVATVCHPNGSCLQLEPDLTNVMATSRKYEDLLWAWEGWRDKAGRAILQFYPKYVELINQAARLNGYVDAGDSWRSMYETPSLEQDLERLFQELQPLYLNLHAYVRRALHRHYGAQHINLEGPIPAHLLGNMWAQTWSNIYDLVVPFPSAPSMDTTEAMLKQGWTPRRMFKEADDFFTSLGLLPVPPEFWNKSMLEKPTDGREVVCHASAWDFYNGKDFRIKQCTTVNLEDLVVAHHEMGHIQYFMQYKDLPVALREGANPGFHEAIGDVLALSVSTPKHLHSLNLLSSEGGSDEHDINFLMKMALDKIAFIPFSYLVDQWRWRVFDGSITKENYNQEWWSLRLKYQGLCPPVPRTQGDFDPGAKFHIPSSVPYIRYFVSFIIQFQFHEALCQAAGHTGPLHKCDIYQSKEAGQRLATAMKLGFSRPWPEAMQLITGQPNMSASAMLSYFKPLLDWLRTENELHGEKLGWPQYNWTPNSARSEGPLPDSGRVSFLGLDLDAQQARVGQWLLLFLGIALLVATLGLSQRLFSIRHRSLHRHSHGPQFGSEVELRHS

Molecule	ACE inhibitory activity (in words) (ACE)	side effects [1]	other results
Met-Tyr	potent ACE inhibitory activities		
CCOC(=O)[C@H](CCc1ccccc1)N[C@@H](C)C(=O)N1CCC[C@H]1C(=O)O [enalapril]		headaches, insomnia, fatigue, and increased blood potassium levels	
Ile-Tyr	potent ACE inhibitory activities		
Arg-Val-Tyr	potent ACE inhibitory activities		
Val-Tyr	potent ACE inhibitory activities		
CCOC(=O)[C@H](CCc1ccccc1)N[C@H]1CCc2ccccc2N(CC(=O)O)C1=O [benazepril]		headaches, insomnia, fatigue, and increased blood potassium levels	
DNRYY [DNRYY, Asp-Asn-Arg-Tyr-Tyr]			IC50 [2]: 3.72 µM; inhibition at 1.75 µM ([2]; read-out: ACE inhibition): 23.6%; inhibition at 3.5 µM ([2]; read-out: ACE inhibition): 48.1%; inhibition at 7 µM ([2]; read-out: ACE inhibition): 69.8%; inhibition at 14 µM ([2]; read-out: ACE inhibition): 89.5%
C[C@H](CS)C(=O)N1CCC[C@H]1C(=O)O [captopril]		headaches, insomnia, fatigue, and increased blood potassium levels	
